Granule exo inh – lytic granule exocytosis inhibition. TALL-104 LAMP-1 surface exposure, flow cytometry; cells stimulated with thapsigargin and PMA. inhibition, % at 10 µM. 360,000 tested, 0.66% active. AID 651702;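 active = inhibition above about 55%, limit read from the data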
rCAG RNA binder – molecules binding r(CAG) RNA repeats. r(CAG) RNA repeat, TO-PRO-1 dye displacement fluorescence. inhibition, % at 3 µM. 370,000 tested, 1.3% active. AID 651821;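 active = inhibition above the plate cutoff, the mean of all test compounds on that plate plus 3 SD, cut at about 35% in these data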;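 also: 0% = DMSO alone and 100% = 100 µM mitoxantrone as full dye displacement; higher means more dye released from RNA so lower well fluorescence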
T cell HTS – T cell immune modulation candidate; response (vesicle binding), % at 7 µM; AID 2052; 2C CD8+ T cell-vesicle binding, flow cytometry; active compounds read low; 330,000 tested, 0.068% active;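 active = response, share of CD8 T cells binding vesicles, and their 90th percentile fluorescence all below set limits, cut at about 80% in these data, passing the limit was not always enough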;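 also: values below 100% mean blocked vesicle binding to the CD8+ T cells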
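material = purified 2C TCR transgenic mouse naive CD8+ T cells | controls = Unloaded micro-vesicles (low), QL9 vesicles with 0.7% DMSO (high) | detection = cytometric PE anti-B7-1 and Alexa647 anti-CD8 signals after 1% paraformaldehyde fixation | incubation = binding step 1.5 h, 37 °C, antibody labelling 20 min, ice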
Beta2AR agonist – activates human beta-2 adrenergic receptor causing internalization | P07550 | Am2.2-beta2AR cells, FAP receptor internalization, flow cytometry | response, % (concentration not given with the values) | 340,000 tested, 0.43% active | AID 504454;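 active = response above a set limit, near 3 SD of response in nonfluorescent compounds, cut at about 42% in these data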
Target sequence (P07550 whole entry, looked up): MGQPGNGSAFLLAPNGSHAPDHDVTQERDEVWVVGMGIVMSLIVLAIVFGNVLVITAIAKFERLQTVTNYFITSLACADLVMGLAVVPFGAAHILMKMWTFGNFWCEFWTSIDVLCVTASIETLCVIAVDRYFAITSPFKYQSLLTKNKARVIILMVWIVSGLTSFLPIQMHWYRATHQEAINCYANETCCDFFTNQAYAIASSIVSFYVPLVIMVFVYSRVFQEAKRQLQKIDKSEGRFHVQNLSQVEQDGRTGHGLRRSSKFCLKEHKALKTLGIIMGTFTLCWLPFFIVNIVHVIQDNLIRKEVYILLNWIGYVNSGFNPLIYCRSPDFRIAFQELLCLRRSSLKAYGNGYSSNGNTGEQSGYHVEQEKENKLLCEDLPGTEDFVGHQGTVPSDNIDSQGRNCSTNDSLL
MPTP block – inhibitors of mitochondrial permeability transition pore | isolated mouse mitochondria, Ca2+ swelling absorbance, 30 min | inhibition, % at 10 µM | 360,000 tested, 1.4% active;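 active = inhibition of 50% or more, scaled per plate between neutral and stimulator controls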;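 also: 0% = DMSO wells given calcium and 100% = 1 mM EGTA wells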
V-ATPase pHluor – yeast V-ATPase proton transport regulation by pHLuorin | S. cerevisiae, pHLuorin cytosolic pH fluorescence | 350,000 tested, 0.37% active | response, % at 10 µM; in the data active = response mostly above about 7.3%, no sharp cut-off; inactive = mostly below about 5.4%; also: actives read high
rCAG bind conf – r(CAG) RNA repeat binding, confirmation | shares compounds with rCAG RNA binder | TO-PRO-1 dye displacement fluorescence | inhibition, % at 3 µM | 4,300 tested, 70% active | AID 652065;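 active = inhibition above a per-plate cutoff, the mean inhibition of sample wells plus 3 SD, cut at about 35% in these data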;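 also: loss of TO-PRO-1 fluorescence as compound displaces dye from 1x1 AA loop RNA; 0% = DMSO only wells and 100% = 100 µM mitoxantrone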
dCAG dye counter – counter-screen for rCAG RNA binders: DNA CAG dye complex inhibitors; shares compounds with rCAG RNA binder; d(CAG) DNA oligo TO-PRO-1 dye displacement, fluorescence; inhibition, % at 3 µM; 4,300 tested, 94% active; AID 652068;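 active = inhibition above its plate's cutoff, the mean test-well inhibition plus 3 SD, cut at about 4.8% in these data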;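 also: 0% = DNA dye mix with DMSO and 100% = 100 µM mitoxantrone; hits displace the dye from DNA and so lower well fluorescence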
An asterisk follows results filed as active; i = inactive; · = no result shown. In the library only some 3.8% were active in any assay of this set; here they are far more common.

SMILES	Granule exo inh	rCAG RNA binder	T cell HTS	Beta2AR agonist	MPTP block	V-ATPase pHluor	rCAG bind conf	dCAG dye counter
CCc1nnc(NS(=O)(=O)c2ccc(N=Cc3c(C)[nH]n(-c4cccc(Cl)c4)c3=O)cc2)s1	15	53*	0	3	10	0	86*	63*
CCN(CC)S(=O)(=O)c1ccc(NC(=O)COC(=O)c2cc(S(=O)(=O)Nc3ccc(OC)cc3)ccc2O)cc1	3	36*	574	4	17	3	61*	26*
COc1cc(NC(=O)Nc2nc(C(N)CCc3ccccc3)cs2)cc(OC)c1OC (stereo not drawn)	1	35*	·	·	5	·	30	2
Cc1cccc(C(=O)N=c2c(C#N)cc3c(=O)n4cccc(C)c4nc3n2Cc2ccco2)c1	-2	47*	i	10	-1	-2	38*	18*
CCC(Sc1nc(C)cc(=O)[nH]1)C(=O)Nc1nc(-c2ccccc2)cs1 (stereo not drawn)	1	49*	444	6	-2	9	60*	23*
COc1ccc(C(=O)COC(=O)/C=C/c2ccc(S(=O)(=O)Nc3cccc(S(N)(=O)=O)c3)cc2)cc1	47	46*	718	7	14	-4	60*	20*
C#CCN1C(=O)[C@]2(OCCC=C[C@H]2C)c2cc(OC)ccc21	·	0	·	·	·	·	·	·
Cc1cc(OCc2nn[nH]n2)c2c(C)c(CC(=O)O)c(=O)oc2c1	0	2	135	-7	-2	-2	·	·
O=C(Nc1ccccc1Cl)C1C(c2ccccc2)C1(Cl)Cl (stereo not drawn)	54	-5	185	9	1	5	·	·
Cc1ccc([C@H]2C(C(=O)O)=CC[C@@H](c3ccc(C(C)C)cc3)N2S(=O)(=O)c2ccc(C)cc2)cc1	1	88*	967	9	0	-1	81*	48*
COc1ccc(-c2cc(-c3ccc(Cl)cc3)c(C#N)c(SCC(=O)O)n2)cc1	7	80*	i	3	-1	0	85*	55*
CCC(Sc1nc2ccsc2c(=O)n1Cc1ccc(C(=O)O)cc1)C(=O)Nc1ccc(C)c(Cl)c1 (stereo not drawn)	-6	74*	330	8	1	1	79*	49*
O=c1cc(CSc2ccc(Cl)cc2)[nH]c2[nH]n(-c3ccccc3)c(=O)c12	0	56*	469	12	2	1	36*	13*
CCN(CC)c1ccc(C(=C2C=CC(=[N+](CC)CC)C=C2)c2ccc(S(=O)(=O)O)cc2S(=O)(=O)[O-])cc1	2	46*	·	-4	7	0	58*	18*
CSC(=Nc1ccccc1)C(C#N)c1nc2ccccc2[nH]1 (stereo not drawn)	-4	4	618	-5	-3	1	·	·
Cn1c(=O)c([N+](=O)[O-])c(NCCc2ccccc2)c2ccccc21	3	2	261	-5	10	-5	·	·
CN1CCN(C2=CC3=CC(=C(C#N)C#N)CCC3CC2)CC1 (stereo not drawn)	-2	·	·	-845	2	35	·	·
Cc1cc(/C=C2/C(=N)N3C(=NC2=O)SN=C3S(C)(=O)=O)c(C)n1-c1ccc(F)cc1	-1	69*	346	-2	20	-6	79*	47*
COc1cc(OC)cc(C(=O)NCCN2C(=O)C3C4C=CC(C4)C3C2=O)c1 (stereo not drawn)	·	0	·	·	·	·	·	·
CCOC(=O)[C@]12CCCC=C1N(Cc1ccc(OC)cc1)C(=O)[C@@H]2CC(=O)N1CCN(C(=O)c2ccco2)CC1	·	4	·	·	·	·	·	·
CCCCNS(=O)(=O)CC1NCCc2ccccc21 (stereo not drawn)	·	3	·	·	·	·	·	·
Nc1[nH]n2c(=O)cc(-c3ccccc3)nc2c1N=Nc1ccc(S(N)(=O)=O)cc1	15	44*	390	8	-1	3	22	5.5*
Cc1cccc(-n2ccc(=O)c(C(=O)Nc3ccc(S(=O)(=O)Nc4nccs4)cc3)n2)c1	-2	65*	195	0	1	-2	14	6.0*
CCOC(=O)C1=C(O)/C(=C/c2ccc(OCC(=O)O)c(OC)c2)SC1=Nc1ccc(OC)cc1	7	52*	244	1	1	-1	65*	20*
COc1ccc(N(CC(=O)Nc2ccccc2C(=O)O)S(=O)(=O)c2ccc(C)c([N+](=O)[O-])c2)cc1	-1	72*	332	1	1	-1	54*	17*
SMILES	Granule exo inh	rCAG RNA binder	T cell HTS	Beta2AR agonist	MPTP block	V-ATPase pHluor	rCAG bind conf	dCAG dye counter
C=CCn1c(SCC(=O)c2ccc(O)c(O)c2)nnc1-c1ccc(C)cc1	0	12	393	-2	2	2	·	·
Cc1ccc(S(=O)(=O)N2CCCC2C(c2ccccc2O)c2cn(C)c3ccccc23)cc1 (stereo not drawn)	·	7	·	·	·	·	·	·
Cn1cccc1C(=O)N1CCN(S(=O)(=O)c2ccc(Cl)s2)CC1	·	2	·	·	·	·	·	·
Cc1nn(CCC(=O)NNC(=O)Nc2ccccc2F)c(C)c1[N+](=O)[O-]	·	1	·	·	·	·	·	·
N#Cc1c(-c2ccccc2)nc(SCC(=O)Nc2ccccc2F)[nH]c1=O	4	44*	381	-1	-2	0	32	8.2*
COc1ccc2nc(NC(=O)c3ccc(NS(=O)(=O)c4cccs4)cc3)sc2c1	-1	65*	245	19	3	1	66*	29*
CC1CCCN(CCOCCOc2ccc(Br)cc2Cl)C1 (stereo not drawn)	-1	1	227	18	3	1	·	·
COC(=O)C1CN(CCO)CCS(=O)(=O)N1Cc1cccc(Cl)c1 (stereo not drawn)	·	0	·	·	·	·	·	·
Cc1nc(NS(=O)(=O)c2ccccc2)sc1NC(=O)Nc1ccc(Cl)cc1	1	49*	77	3	0	-1	38*	15*
COc1ccccc1/C=C1\SC(=S)N(NS(=O)(=O)c2ccccc2)C1=O	4	69*	230	4	2	2	69*	22*
CC(C)c1cc(C(=O)Nc2cc(Cl)ccc2O)no1	-4	10	136	6	44	-1	·	·
O=C(Nc1ccncc1)Nc1cc(Cl)ccc1Cl	3	4	344	-10	34	-4	·	·
CCOc1ccc(/C=N/n2c(COc3ccccc3)n[nH]c2=S)cc1OC	-1	22	263	5	2	-2	·	·
COC(=O)[C@]12C=CCN1[C@@H](c1ccc(OC)c(OC)c1)c1c(c3ccccc3n1S(=O)(=O)c1ccc(C)cc1)C2	·	10	·	·	·	·	·	·
N#Cc1c(-c2ccccc2)nc(SCC(=O)Nc2ccc(OC(F)(F)Cl)cc2)[nH]c1=O	0	90*	52	-21	2	-3	85*	58*
Cc1c(N/N=C(\C#N)C(=O)c2ccccc2)c(=O)n(-c2ccccc2)n1C	1	14	·	19	-2	0	·	·
CC(C)C[C@H](NC(=O)c1ccc(Cl)cc1Cl)C(=O)N1CCC[C@H]1C(=O)NCc1ccccc1	·	-2	·	·	·	·	·	·
COC(=O)c1ccc(COc2ccccc2/C=C/C(=O)c2ccc(OCC(=O)O)cc2)cc1	1	56*	438	47*	-1	-1	64*	24*
Cc1cc(SCC(=O)c2ccc(O)c(O)c2)n2nc(C)c(-c3ccccc3)c2n1	0	50*	172	10	17	1	67*	33*
